Assay results reported in ChEMBL document CHEMBL1212793, “Bortezomib inhibits hepatitis B virus replication in transgenic mice” (Antimicrob Agents Chemother, 2010).
The source made the active and inactive calls. The rule behind the calls is not given here.

Experiments:
Mus musculus [1] = test: Toxicity in HBV infected 1.3.32 transgenic mouse liver assessed as hepatitis at 0.2 mg/kg, iv single dose after 24 hrs by rotine […] method; type: organism-based; parameters: dose 0.2 mg/kg, route intravenous; conditions: in vivo
How it was run: (§1)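 Male HBV 1.3.32 transgenic mice, 8–12 weeks, HBeAg-matched. Each got a single i.v. dose in saline/mannitol: 1 mg/kg examined at day 1, 2 or 6, or 0.2, 1.0 or 5.0 mg/kg examined at 24 h. Diluent-only animals served as controls. Livers from representative mice were fixed in zinc-buffered formalin, embedded in paraffin and stained with H&E for pathology.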

Mus musculus [2] = test: Toxicity in HBV infected 1.3.32 transgenic mouse liver assessed as serum alanine aminotransferase level at 5 mg/kg, iv after 24 hrs; type: organism-based; parameters: dose 5 mg/kg, route intravenous; conditions: in vivo
How it was run: (§2)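 Serum ALT was read spectrophotometrically with Infinity ALT reagent against enzyme standards. Mice were HBV 1.3.32 transgenic males, 8–12 weeks, HBeAg-matched, with 3–4 per group. They received a single i.v. injection in 0.9% NaCl/mannitol: 1 mg/kg sampled at 1, 2, 3 or 6 days, or 0.2, 1 or 5 mg/kg sampled at 24 h. Controls got diluent only.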

Hepatitis B virus [3] = conditions: 0.2 mg/kg
Mus musculus [4] = test: Toxicity in HBV infected 1.3.32 transgenic mouse assessed as labored breathing, hunched posture at 5 mg/kg, iv after 24 hrs; type: organism-based; parameters: dose 5 mg/kg, route intravenous; conditions: in vivo
Mus musculus [5] = test: Toxicity in HBV infected 1.3.32 transgenic mouse liver assessed as hepatitis at 1 mg/kg, iv single dose after 6 days by rotine […] method; type: organism-based; parameters: dose 1 mg/kg, route intravenous; conditions: in vivo, 144 h; how it was run: as §1
Mus musculus [6] = test: Toxicity in 1.3.32 transgenic mouse liver assessed as serum alanine aminotransferase level at 1 mg/kg, iv after 2 days; type: organism-based; parameters: dose 1 mg/kg, route intravenous; conditions: in vivo, 48 h; how it was run: as §2
Hepatitis B virus [7] = conditions: 1 mg/kg
Mus musculus [8] = test: Toxicity in 1.3.32 transgenic mouse assessed as serum alanine aminotransferase level liver at 1 mg/kg, iv after 6 days […]; type: organism-based; parameters: dose 1 mg/kg, route intravenous; conditions: in vivo, 144 h
Hepatitis B virus [9] = conditions: 1 mg/kg; remark: listed apart in the source
Hepatitis B virus [10] = conditions: 1 mg/kg; remark: listed apart in the source
Mus musculus [11] = test: Toxicity in HBV infected 1.3.32 transgenic mouse liver assessed as hepatitis at 5 mg/kg, iv single dose after 24 hrs by rotine […] method; type: organism-based; parameters: dose 5 mg/kg, route intravenous; conditions: in vivo; how it was run: as §1
Hepatitis B virus [12] = conditions: Liver, 1 mg/kg
Mus musculus [13] = test: Toxicity in HBV infected 1.3.32 transgenic mouse liver assessed as hepatitis at 1 mg/kg, iv single dose after 1 day by rotine […] method; type: organism-based; parameters: dose 1 mg/kg, route intravenous; conditions: in vivo, 24 h; how it was run: as §1
Mus musculus [14] = test: Toxicity in HBV infected 1.3.32 transgenic mouse liver assessed as hepatitis at 1 mg/kg, iv single dose after 2 days by rotine […] method; type: organism-based; parameters: dose 1 mg/kg, route intravenous; conditions: in vivo, 48 h; how it was run: as §1
Hepatitis B virus [15] = conditions: Liver, 1 mg/kg; remark: listed apart in the source
Hepatitis B virus [16] = test: Antiviral activity against HBV infected in 1.3.32 transgenic mouse assessed as serum HBeAg level at 5 mg/kg, iv single dose after 24 hrs by ELISA; type: functional
How it was run: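 Serum HBeAg and HBsAg were measured by ELISA in HBV 1.3.32 transgenic mice (male, 8-12 wk) after one i.v. dose in 0.9% NaCl/mannitol. Values are relative to control mice given diluent. 3-4 mice per group; mean ± SEM; Student's t test.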

Mus musculus [17] = test: Toxicity in HBV infected 1.3.32 transgenic mouse assessed as stress, ruffled fur at 5 mg/kg, iv after 24 hrs; type: organism-based; parameters: dose 5 mg/kg, route intravenous; conditions: in vivo
Hepatitis B virus [18] = conditions: 5 mg/kg

With `CC(C)C[C@H](NC(=O)[C@H](Cc1ccccc1)NC(=O)c1cnccn1)B(O)O` [BORTEZOMIB] the Activity (Mus musculus [1]) was “Non-toxic”, the Activity (Mus musculus [2]) was “Toxic” and the inhibition (Hepatitis B virus [3]) was “inactive”. For the same compound, the Activity (Mus musculus [4]) was “Toxic”, the Activity (Mus musculus [5]) was “Non-toxic” and the Activity (Mus musculus [6]) was “Toxic”. The inhibition (Hepatitis B virus [7]) was “inactive”, the Activity (Mus musculus [8]) was “Non-toxic” and the inhibition (Hepatitis B virus [9]) was “Active”. For the same compound, the inhibition (Hepatitis B virus [10]) was “Active”, the Activity (Mus musculus [11]) was “Non-toxic” and the inhibition (Hepatitis B virus [12]) was “Active”. For the same compound, the Activity (Mus musculus [13]) was “Non-toxic”, the Activity (Mus musculus [14]) was “Non-toxic” and the inhibition (Hepatitis B virus [15]) was “Active”. The Activity (Hepatitis B virus [16]) was 50%, the Activity (Mus musculus [17]) was “Toxic” and the inhibition (Hepatitis B virus [18]) was “Active”.
